High-throughput results: PubChem BioAssay, Sanford-Burnham Center for Chemical Genomics
CSN deneddyl inh: CSN deneddylation inhibition; Q92905; Purified CSN, SCF-Nedd8-OG deneddylation, fluorescence polarization; inhibition, % at 12.5 µM; 360,000 compounds, 0.38% hits; AID 651999;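 active = pattern-corrected inhibition above about 35%, with an unprinted fluorescence ratio check between 0.5 and 1.5, limit read from the data, passing the limit was not always enough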
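Assay system: purified human Csn5 enzyme expressed in HEK293T cells; Input: 0.24 nM Csn5 enzyme, final concentration; Reagent: 10 nM SCFSkp2-Nedd8OG; Compound dosing: 12.5 µM single point; Times: reaction 90 min, room temperature; Technique: fluorescence polarization readout.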
DNMT1 block: inhibitors of human DNMT1; P26358; DNMT1 molecular beacon, Hinp1I cleavage, fluorescence; inhibition (reported as % activation of signal), % at 10 µM; 360,000 compounds, 0.83% hits; AID 588458; in the data active = inhibition above about 50%
SUMO1 PPI mod: modulators of human SUMO1-mediated protein-protein interactions. SUMO1 binding to a labelled peptide, TR-FRET, 1 h. inhibition, % at 20 µM. 360,000 compounds, 0.33% hits. P63165; in the data active = inhibition above about 37%
Target sequence (P63165 whole entry, looked up): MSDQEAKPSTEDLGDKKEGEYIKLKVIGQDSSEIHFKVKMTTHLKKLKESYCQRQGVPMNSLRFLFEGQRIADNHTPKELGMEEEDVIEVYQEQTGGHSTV
LMPTP inh: LMPTP (human) inhibition; P24666; recombinant LMPTP-A, OMFP fluorogenic substrate, fluorescence intensity; inhibition, % at 20 µM; 360,000 compounds, 0.22% hits;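 active = compounds that cut the enzyme signal by at least half of the control window in the single-dose screen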
Target sequence (P24666 whole entry, looked up): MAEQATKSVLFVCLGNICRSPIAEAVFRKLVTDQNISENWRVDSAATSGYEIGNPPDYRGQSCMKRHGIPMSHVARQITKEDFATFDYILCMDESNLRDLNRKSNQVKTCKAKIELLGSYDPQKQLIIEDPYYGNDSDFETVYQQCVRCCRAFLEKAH
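Assay system: LMPTP-A enzyme. Input: 0.625 nM LMPTP-A final. Probe or stimulus: 400 µM OMFP. Compound dosing: single 20 µM dose. Schedule: 50 min dark incubation at room temperature. Detection: fluorescence intensity of OMFP turnover product. Read-out: percent inhibition versus substrate-only and uninhibited controls. Benchmarks: no-enzyme low control, uninhibited high control.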
STEP block: blocks human striatal-enriched tyrosine phosphatase; AID 588621; inhibition, % at 20 µM; P54829; recombinant STEP, OMFP fluorogenic substrate, fluorescence; 360,000 compounds, 0.25% hits;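 active = inhibition at 20 µM, scaled per plate between control wells, above about 37%, limit read from the data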
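System: isolated STEP enzyme; schedule: 20 min enzyme reaction at room temperature, protected from light; medium: Bis-Tris buffer pH 6.0, 2.5 mM DTT, 0.005% Tween 20; signal: fluorescence, 480/540 nm; dosing: single compound dose of 20 µM, 1% DMSO final; also added: OMFP substrate, 25 µM final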
Scp-1 inhibitor: Scp-1 (human) phosphatase inhibition; AID 493091; inhibition, % at 20 µM; Recombinant Scp1, phosphopeptide, malachite green phosphate absorbance; 340,000 compounds, 0.88% hits;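 active = inhibition above about 50% at 20 µM, limit read from the data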
Target sequence (Q9GZU7 76-261 limits assumed): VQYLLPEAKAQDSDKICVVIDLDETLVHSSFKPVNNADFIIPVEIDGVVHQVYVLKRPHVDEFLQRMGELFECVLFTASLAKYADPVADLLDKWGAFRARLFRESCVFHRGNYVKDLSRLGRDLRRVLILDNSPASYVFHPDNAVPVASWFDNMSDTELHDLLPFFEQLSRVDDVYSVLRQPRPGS
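assay system = SCP-1 phosphatase catalytic domain, residues 76-261 | buffer or medium = 50 mM Tris acetate pH 5.5, 0.005% Tween-20, 10 mM MgCl2 | incubation = enzyme reaction 45 min at room temperature, colour 5 min, stabilisation 30 min | signal = Phosphate-binding colour reagent, absorbance read at 630 nm | measure = % inhibition at 20 µM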
Numbers stand for hits; i = inactive; nt = no result shown. Rows were chosen to be rich in hits. Some 1.9% of all compounds tested hit in one or more screens of this group.

SMILES	CSN deneddyl inh	DNMT1 block	SUMO1 PPI mod	LMPTP inh	STEP block	Scp-1 inhibitor
C[C@H]1COc2cc(N3CCN(C)CC3)ccc2S(=O)(=O)N1	i	nt	i	i	nt	nt
CCCCCCn1c(O)c(C=NCCCn2ccnc2)c(=O)[nH]c1=O	53.0	i	i	i	i	i
CCN(CC)CCO	i	i	i	i	i	i
CCOC(=O)[C@]12Cc3cc(C)ccc3[C@H]1N(C1CCCCC1)C(=O)c1cc(OC)ccc12	i	nt	i	i	nt	nt
Cc1ccccc1N1C(=O)NC(=O)/C(=C\c2ccc3c(c2)CCCN3Cc2ccccc2)C1=O	i	i	i	i	i	i
Cc1ccnc(NC(=O)CCCc2ccc(N(CCCl)CCCl)cc2)n1	83.8	i	i	i	i	i
O=C1NC(=S)N(c2ccc(Br)cc2)C(=O)/C1=C/N1CCN(C(=O)c2ccco2)CC1	57.4	i	i	i	i	i
COC(=O)C1=C(c2ccc(OC(F)(F)F)cc2)C[C@@H]2CC[C@H]1N2C(=O)NCCOc1ccc(OC)cc1	i	i	i	i	i	i
O=C(O)c1cccc2c1NC(C(=O)O)C1CC(Sc3ccccc3[N+](=O)[O-])C(Cl)C21 (stereo unspecified)	i	103.9	87.8	79.1	98.1	55.5
NC(Cc1ccccc1Cl)c1nn[nH]n1 (stereo unspecified)	i	i	i	i	i	nt
CCOC(=O)[C@]12Cc3cc(C)ccc3[C@H]1N(C(C)C)C(=O)c1ccccc12	i	nt	i	i	nt	nt
Cc1cc(C)c2c(ccc3cccc[n+]32)c1	i	i	i	i	i	i
O=C1NC(=S)NC(=O)C1=Cc1ccc2c(c1)CCN2CCCCl	i	102.3	75.8	76.5	60.3	90.8
CC(CC(C)(C)N1CC1)=NO	i	i	i	i	i	i
CC(=O)c1ccc2c(c1)C1C(Cl)C(Sc3ccccc3[N+](=O)[O-])CC1C(C(=O)O)N2 (stereo unspecified)	i	114.2	84.4	77.8	i	i
N#Cc1ccc(Cn2cc(C=O)c3ccccc32)cc1	i	i	i	i	i	i
CC(C)C(O)(C(=O)OCC1=CCN2CCC(O)C12)C(C)O (stereo unspecified)	i	i	i	i	i	nt
CCn1nc(-c2cccs2)nc2c(=O)n(C)c(=O)nc1-2	63.0	118.7	i	63.1	65.1	i
CC[n+]1c(-c2ccccc2)c2cc(N)ccc2c2ccc(N)cc21	i	i	i	72.0	i	i
COc1cc(C(c2c(C)[nH]n(-c3ccccc3)c2=O)c2c(C)[nH]n(-c3ccccc3)c2=O)cc(OC)c1OC	i	i	53.5	i	i	i
CN(C)[C@@H]1C(=O)C(C(N)=O)=C(O)[C@@]2(O)C(=O)C3=C(O)c4c(O)cccc4[C@@](C)(O)C3C[C@@H]12 (stereo partly specified)	i	84.4	37.3	i	i	i
CN(C)c1ccc(/C=C/C=C/c2sc3ccccc3[n+]2C)cc1	i	i	i	i	i	i
O=C(Cc1cc(=O)oc2cc(O)ccc12)NN=Cc1ccc(N(CCCl)CCCl)cc1	i	i	92.4	i	i	i
COC(=O)C1=C(c2ccc(OCc3ccccc3)cc2)C[C@@H]2CC[C@H]1N2C(=O)NCCc1ccc(F)cc1	i	i	i	i	i	nt
Cn1cc(C=C(C#N)C#N)c2ccccc21	36.3	i	i	i	i	i
SMILES	CSN deneddyl inh	DNMT1 block	SUMO1 PPI mod	LMPTP inh	STEP block	Scp-1 inhibitor
COc1ccc(Cn2c(O)c(C=NCCCn3ccnc3)c(=O)[nH]c2=O)cc1	i	i	i	i	i	i
CN(C)[C@@H]1C(=O)C(C(N)=O)=C(O)[C@@]2(O)C(=O)C3=C(O)c4c(O)ccc(Cl)c4[C@@](C)(O)[C@H]3C[C@@H]12	i	i	i	i	i	i
CCC1C2CC3C4N(C)c5ccccc5C45CC(C2C5O)N3C1O (stereo unspecified)	i	i	i	i	i	nt
CCOc1ccc(-n2c(-c3cccs3)nc3ccccc3c2=O)cc1	i	i	i	i	i	i
COc1cccc(N2C(=O)NC(=O)/C(=C/c3ccc([N+](=O)[O-])s3)C2=O)c1	i	i	47.1	i	i	i
O=c1[nH]c(=S)n(-c2ccccc2)c(O)c1/C=N/N1CCCCC1c1cccnc1 (stereo unspecified)	36.7	i	i	i	i	i
CC[n+]1c(/C=C/C=C/c2ccc(N(C)C)cc2)sc2ccccc21	i	i	i	90.5	i	i
CC(C)OC(=O)c1c(N)n(CC2CCCO2)c2nc3ccccc3nc12 (stereo unspecified)	i	i	42.1	i	i	i
O=C1NC(=O)N(c2ccccc2)C(=O)/C1=C/c1ccoc1	44.4	i	i	i	i	i
Nc1c(C(=O)NCc2ccco2)c2nc3ccccc3nc2n1Cc1ccc(F)cc1	i	i	40.2	i	i	i
CC1C2Cc3ccc(O)cc3[C@]1(C)CCN2CCc1ccccc1 (stereo partly specified)	i	i	i	i	i	i
COc1ccc(CCN)cc1O	i	i	i	i	i	i
COCCCn1c(N)c(C(=O)NCCC(C)C)c2nc3ccccc3nc21	36.6	i	i	i	i	i
COC(=O)C(O)(c1c(C)[nH]n(-c2ccccc2)c1=O)C(F)(F)F (stereo unspecified)	i	i	i	i	i	i
C[C@]12CC[C@@H](O)CC1=CCC1C2CC[C@@]2(C)C1CC[C@@H]2O (stereo partly specified)	i	i	i	i	i	nt
CCCCCn1c(N)c(C(=O)NCCN2CCOCC2)c2nc3ccccc3nc21	i	i	i	i	i	i
COc1ccc(N2C(=O)NC(=O)/C(=C/c3ccc([N+](=O)[O-])s3)C2=O)cc1	i	i	38.3	i	i	i
CCOc1cccc(CNCCc2c(C)[nH]c3ccc(OC(F)(F)F)cc23)c1O	i	i	i	i	i	i
ClCCN(CCCl)c1ccc(C=Cc2ccncn2)cc1	i	i	i	i	i	i
Cc1cc(-c2cc(C)c(N)c(C)c2)cc(C)c1N	i	i	i	i	i	i
CN(C)[C@@H]1C(=O)C(C(N)=O)=C(O)[C@@]2(O)C(=O)C3=C(O)c4c(O)cccc4[C@@](C)(O)[C@H]3[C@H](O)[C@@H]12	i	97.1	70.4	65.6	i	64.6
NCCc1cc(O)c(O)cc1O	i	118.2	46.9	78.7	i	i
COC(=O)C1=C(c2ccc(OC(F)(F)F)cc2)C[C@@H]2CC[C@H]1N2C(=O)NCc1cc(C)oc1C(F)(F)F	i	i	i	i	i	i
CCCCNC(=O)c1c(N)n(Cc2ccc3c(c2)OCO3)c2nc3ccccc3nc12	i	i	63.6	i	i	i
